Measurements published in ChEMBL document CHEMBL4177603 (Bioorg Med Chem Lett, 2017).

Experiments:
[1] = target: Muscarinic acetylcholine receptor M2 (Homo sapiens) (UniProt P08172); test: Antagonist activity at recombinant human M2 receptor expressed in CHOK1 cells assessed as inhibition of acetylcholine-induced cAMP accumulation at 10 uM measured after 10 mins by HTRF assay relative to control; format: functional, cell-based
[2] = Terminal half-life in dog at 0.3 mg/kg, iv via infusion for 0.5 hrs; format: ADME, organism-based, Canis lupus familiaris; conditions: in vivo, read-out: beta t1/2 (converted)
In short: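 Dog IV pharmacokinetics, with half-life reported as two values: α (initial phase) and β (terminal phase) of the disposition profile.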

[3] = target: 3',5'-cyclic-AMP phosphodiesterase 4D (Homo sapiens) (UniProt Q08499); test: Inhibition of recombinant human PDE4D2 at 10 uM using [3H]cAMP as substrate measured after 20 mins by scintillation counting method relative to control
[4] = target: D(1A) dopamine receptor (Homo sapiens) (UniProt P21728); test: Displacement of [3H]SCH 23390 from recombinant human D1 receptor at 10 uM after 60 mins by scintillation counting method
[5] = target: Sodium-dependent noradrenaline transporter (Homo sapiens, UniProt P23975); test: Displacement of [3H]nisoxetine from recombinant human norepinephrine transporter after 120 min by scintillation counting method
[6] = target: Sodium channel protein type 2 subunit alpha (Homo sapiens, UniProt Q99250); test: Inhibition of human Nav1.2 expressed in HEK cells by patch clamp electrophysiology method; format: cell-based
[7] = Protein binding in rat plasma assessed as fraction unbound; format: ADME, cell-free
[8] = target: T1, Alpha-1A adrenergic receptor (Homo sapiens) (UniProt P35348); test: Displacement of [3H]prazosin from recombinant human alpha1a receptor at 10 uM after 60 mins by scintillation counting method
T1 sequence (whole entry): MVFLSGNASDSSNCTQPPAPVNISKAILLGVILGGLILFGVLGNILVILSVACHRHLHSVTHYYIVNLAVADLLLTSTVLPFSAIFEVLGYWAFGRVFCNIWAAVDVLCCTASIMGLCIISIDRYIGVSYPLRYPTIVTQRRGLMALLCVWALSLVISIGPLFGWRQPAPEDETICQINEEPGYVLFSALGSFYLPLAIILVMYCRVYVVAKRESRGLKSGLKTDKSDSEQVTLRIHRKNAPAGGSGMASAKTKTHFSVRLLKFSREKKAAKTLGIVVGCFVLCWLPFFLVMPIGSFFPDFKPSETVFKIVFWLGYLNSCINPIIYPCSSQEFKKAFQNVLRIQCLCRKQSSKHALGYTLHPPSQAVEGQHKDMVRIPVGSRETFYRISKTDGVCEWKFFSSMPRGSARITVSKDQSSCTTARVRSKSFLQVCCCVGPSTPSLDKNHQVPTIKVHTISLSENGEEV

[9] = Clearance in rat plasma at 0.3 mg/kg, iv via infusion for 1 hr; format: ADME, organism-based
[10] = target: Alpha-2A adrenergic receptor (Homo sapiens) (UniProt P08913); test: Agonist activity at recombinant human alpha2a receptor at 10 uM relative to control; format: functional
[11] = target: Beta-1 adrenergic receptor (Homo sapiens) (UniProt P08588); test: Agonist activity at recombinant human beta1 receptor expressed in HEK293 cells assessed as increase in cAMP accumulation at 10 uM after 30 mins by HTRF assay relative to control; format: functional, cell-based
Chain of Beta-1 adrenergic receptor (Homo sapiens) (P08588 whole entry, looked up): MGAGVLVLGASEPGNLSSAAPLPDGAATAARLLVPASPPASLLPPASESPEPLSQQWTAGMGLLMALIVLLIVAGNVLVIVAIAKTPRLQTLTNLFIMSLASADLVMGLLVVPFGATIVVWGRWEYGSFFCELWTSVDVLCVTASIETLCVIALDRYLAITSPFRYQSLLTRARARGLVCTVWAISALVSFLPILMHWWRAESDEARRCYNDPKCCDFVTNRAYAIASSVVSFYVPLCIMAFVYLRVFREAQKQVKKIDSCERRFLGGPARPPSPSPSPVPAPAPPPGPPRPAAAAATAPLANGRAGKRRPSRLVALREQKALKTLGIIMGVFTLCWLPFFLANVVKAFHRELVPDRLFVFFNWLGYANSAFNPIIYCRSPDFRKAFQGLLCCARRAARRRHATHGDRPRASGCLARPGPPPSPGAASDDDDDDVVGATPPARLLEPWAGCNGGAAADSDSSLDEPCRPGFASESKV

Chain of Sodium-dependent noradrenaline transporter (P23975 whole entry): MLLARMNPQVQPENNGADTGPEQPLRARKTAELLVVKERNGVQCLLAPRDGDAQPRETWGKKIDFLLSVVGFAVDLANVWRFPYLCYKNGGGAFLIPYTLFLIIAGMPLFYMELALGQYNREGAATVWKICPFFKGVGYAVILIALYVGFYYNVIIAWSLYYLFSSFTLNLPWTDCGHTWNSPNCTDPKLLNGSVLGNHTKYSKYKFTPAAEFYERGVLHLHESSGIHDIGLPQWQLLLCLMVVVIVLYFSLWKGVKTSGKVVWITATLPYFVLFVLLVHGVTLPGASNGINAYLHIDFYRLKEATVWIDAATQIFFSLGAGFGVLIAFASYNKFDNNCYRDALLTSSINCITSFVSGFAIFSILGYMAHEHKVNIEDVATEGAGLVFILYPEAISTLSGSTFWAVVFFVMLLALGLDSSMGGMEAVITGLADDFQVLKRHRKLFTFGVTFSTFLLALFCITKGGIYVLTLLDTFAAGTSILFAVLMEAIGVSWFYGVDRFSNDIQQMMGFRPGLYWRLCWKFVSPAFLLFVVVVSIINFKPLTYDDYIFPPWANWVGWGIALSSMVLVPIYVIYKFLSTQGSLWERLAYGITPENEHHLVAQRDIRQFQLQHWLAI
Chain of Sodium channel protein type 2 subunit alpha (Q99250 whole entry): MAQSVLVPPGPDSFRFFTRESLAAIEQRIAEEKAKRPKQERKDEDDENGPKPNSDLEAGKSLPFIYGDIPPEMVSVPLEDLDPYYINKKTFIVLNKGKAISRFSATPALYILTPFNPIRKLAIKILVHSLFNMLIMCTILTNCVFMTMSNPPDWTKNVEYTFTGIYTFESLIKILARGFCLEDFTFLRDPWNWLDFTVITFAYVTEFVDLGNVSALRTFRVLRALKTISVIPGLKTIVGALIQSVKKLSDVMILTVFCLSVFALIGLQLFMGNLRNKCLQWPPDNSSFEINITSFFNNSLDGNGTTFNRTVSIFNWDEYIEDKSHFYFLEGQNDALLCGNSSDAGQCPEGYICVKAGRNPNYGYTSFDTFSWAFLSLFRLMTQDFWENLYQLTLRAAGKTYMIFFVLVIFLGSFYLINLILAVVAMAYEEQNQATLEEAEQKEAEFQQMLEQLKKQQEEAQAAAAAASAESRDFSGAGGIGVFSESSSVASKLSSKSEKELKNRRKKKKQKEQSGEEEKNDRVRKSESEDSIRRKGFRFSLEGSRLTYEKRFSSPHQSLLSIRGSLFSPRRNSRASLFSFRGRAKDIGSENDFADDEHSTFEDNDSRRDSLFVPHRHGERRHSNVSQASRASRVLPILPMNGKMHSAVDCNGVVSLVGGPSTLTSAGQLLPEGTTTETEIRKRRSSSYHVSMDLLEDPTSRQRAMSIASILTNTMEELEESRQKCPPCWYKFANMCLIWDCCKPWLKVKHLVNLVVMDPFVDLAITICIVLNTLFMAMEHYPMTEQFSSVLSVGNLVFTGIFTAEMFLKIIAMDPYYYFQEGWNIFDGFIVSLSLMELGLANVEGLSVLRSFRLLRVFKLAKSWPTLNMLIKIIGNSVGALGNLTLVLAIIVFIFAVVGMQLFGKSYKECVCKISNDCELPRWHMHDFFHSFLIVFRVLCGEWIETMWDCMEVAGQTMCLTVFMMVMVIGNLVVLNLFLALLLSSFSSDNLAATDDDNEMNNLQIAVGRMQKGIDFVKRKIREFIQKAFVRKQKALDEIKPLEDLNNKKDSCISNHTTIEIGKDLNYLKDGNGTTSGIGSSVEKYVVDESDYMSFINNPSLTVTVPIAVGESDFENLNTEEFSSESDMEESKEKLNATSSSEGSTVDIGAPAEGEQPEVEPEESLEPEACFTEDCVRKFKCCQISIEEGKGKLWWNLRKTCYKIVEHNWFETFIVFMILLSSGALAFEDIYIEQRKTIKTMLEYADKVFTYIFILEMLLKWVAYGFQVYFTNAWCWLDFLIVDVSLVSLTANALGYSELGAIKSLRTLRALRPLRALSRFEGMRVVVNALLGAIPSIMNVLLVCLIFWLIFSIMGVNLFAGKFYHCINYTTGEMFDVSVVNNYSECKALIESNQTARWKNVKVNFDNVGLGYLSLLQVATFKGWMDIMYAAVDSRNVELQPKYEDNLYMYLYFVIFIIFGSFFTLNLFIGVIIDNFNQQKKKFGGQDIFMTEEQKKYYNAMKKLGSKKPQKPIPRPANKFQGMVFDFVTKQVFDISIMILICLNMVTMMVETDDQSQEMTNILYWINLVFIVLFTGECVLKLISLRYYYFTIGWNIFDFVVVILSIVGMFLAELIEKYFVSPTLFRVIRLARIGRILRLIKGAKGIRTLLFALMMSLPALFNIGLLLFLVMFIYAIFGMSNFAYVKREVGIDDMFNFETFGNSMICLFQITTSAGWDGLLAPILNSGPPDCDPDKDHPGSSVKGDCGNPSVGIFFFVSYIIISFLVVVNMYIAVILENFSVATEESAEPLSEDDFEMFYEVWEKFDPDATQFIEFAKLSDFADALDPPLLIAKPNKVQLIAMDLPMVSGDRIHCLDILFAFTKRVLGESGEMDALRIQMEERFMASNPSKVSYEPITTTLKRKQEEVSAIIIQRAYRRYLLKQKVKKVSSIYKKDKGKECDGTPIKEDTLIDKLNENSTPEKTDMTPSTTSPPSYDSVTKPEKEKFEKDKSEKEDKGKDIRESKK
Chain of 3',5'-cyclic-AMP phosphodiesterase 4D (Homo sapiens) (Q08499 whole entry): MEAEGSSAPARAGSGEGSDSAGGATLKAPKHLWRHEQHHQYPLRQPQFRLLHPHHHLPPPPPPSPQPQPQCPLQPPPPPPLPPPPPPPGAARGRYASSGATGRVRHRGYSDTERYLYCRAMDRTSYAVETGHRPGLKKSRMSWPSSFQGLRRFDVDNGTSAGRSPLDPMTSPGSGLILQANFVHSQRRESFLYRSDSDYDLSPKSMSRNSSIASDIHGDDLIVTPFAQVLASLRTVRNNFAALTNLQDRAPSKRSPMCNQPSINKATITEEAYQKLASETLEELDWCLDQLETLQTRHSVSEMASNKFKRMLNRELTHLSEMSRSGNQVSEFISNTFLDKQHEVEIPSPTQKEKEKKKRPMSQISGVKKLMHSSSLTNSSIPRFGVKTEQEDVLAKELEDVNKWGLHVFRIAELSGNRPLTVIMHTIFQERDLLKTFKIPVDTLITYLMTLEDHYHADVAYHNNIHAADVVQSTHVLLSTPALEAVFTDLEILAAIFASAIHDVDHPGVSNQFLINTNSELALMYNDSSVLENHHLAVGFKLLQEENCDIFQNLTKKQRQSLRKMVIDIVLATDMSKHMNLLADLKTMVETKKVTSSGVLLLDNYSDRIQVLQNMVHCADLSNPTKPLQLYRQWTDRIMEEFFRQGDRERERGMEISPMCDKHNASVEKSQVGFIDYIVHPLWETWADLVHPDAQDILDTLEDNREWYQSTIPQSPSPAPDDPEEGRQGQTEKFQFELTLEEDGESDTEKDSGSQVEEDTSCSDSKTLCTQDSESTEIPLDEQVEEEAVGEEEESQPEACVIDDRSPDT
Chain of Alpha-2A adrenergic receptor (Homo sapiens) (P08913 whole entry): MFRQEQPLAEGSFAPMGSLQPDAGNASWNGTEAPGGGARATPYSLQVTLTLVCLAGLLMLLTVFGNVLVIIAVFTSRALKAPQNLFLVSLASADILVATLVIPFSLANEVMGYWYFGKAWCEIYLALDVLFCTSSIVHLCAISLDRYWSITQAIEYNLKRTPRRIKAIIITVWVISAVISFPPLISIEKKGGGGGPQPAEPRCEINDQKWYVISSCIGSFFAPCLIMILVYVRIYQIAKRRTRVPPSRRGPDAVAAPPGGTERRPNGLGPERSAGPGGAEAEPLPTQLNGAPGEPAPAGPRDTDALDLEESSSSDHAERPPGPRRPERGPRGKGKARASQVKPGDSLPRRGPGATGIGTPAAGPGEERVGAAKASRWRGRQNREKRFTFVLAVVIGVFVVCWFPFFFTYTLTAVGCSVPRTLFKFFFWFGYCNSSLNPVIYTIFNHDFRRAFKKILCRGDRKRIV
Chain of Muscarinic acetylcholine receptor M2 (Homo sapiens) (P08172 whole entry, the tested form may be a part): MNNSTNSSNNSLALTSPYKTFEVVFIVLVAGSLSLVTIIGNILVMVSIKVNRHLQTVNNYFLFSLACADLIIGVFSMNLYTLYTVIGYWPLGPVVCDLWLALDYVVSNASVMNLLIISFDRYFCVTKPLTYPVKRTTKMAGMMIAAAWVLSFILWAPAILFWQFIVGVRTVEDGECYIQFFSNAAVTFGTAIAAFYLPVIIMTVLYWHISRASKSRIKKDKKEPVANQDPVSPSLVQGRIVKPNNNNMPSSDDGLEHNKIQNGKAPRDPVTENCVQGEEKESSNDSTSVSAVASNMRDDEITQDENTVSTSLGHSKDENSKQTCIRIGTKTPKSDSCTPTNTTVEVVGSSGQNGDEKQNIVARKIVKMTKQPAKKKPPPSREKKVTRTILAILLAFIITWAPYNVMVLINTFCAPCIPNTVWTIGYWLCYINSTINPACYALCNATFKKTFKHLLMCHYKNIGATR

N#Cc1cc(S(=O)(=O)Nc2ncns2)ccc1Oc1ccc(-c2cccc(C(F)(F)F)c2)cc1-c1ccnc(CNCCC2CCNCC2)c1
inhibition [1]: 24% | half-life [2]: 354 min | inhibition [3]: -8% | inhibition [4]: 60% | IC50 [5]: 4.25 µM | Ki [5]: 3.16 µM | IC50 [6]: 2.52 to 3 nM | fraction unbound [7]: 0.00275 | inhibition [8]: -4% | clearance [9]: 83.1 mL/min/kg | Activity [10]: -7% | Activity [11]: -4%
